Active and inactive are the calls of the source. No cut-off for these calls is given here.
Key:
[1] = Toxicity in male Wistar rat assessed as ratio of adrenals to body weight at 400 mg/kg, po after 28 days (reference value: 0.020 +/- 0.003); format: organism-based; settings: in vivo, 672 h, time 28 day
[2] = AUC(0 to t) in Sprague-Dawley rat at 25 mg/kg, po up to 24 hrs; format: ADME, organism-based; set-up: route oral, dose 25 mg/kg, time <=24; settings: in vivo
Procedure, shortened: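 Male SD rats fasted overnight, water ad libitum, fed 4 h after dosing. Single oral gavage of 25 mg/kg as a homogeneous suspension in 0.5% Tween 80 in 0.5% Na-CMC. Blood drawn into Na-heparin tubes at 0.25, 0.5, 1, 2, 4, 6, 8 and 24 h; plasma stored at -70°C. Parameters by non-compartmental analysis, with C0 taken as zero and BLQ samples set to zero.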

[3] = Toxicity in male Wistar rat assessed as ratio of epididymides to body weight at 200 mg/kg, po after 28 days (reference value: 0.361 +/- 0.028); format: organism-based; settings: in vivo, 672 h, time 28 day
[4] = Toxicity in female Wistar rat assessed as glucose level at 100 mg/kg, po after 28 days (reference value: 78.4 +/- 8.36 mg/dl); format: organism-based; settings: in vivo, 672 h, time 28 day
[5] = Toxicity in male Wistar rat assessed as albumin level at 400 mg/kg, po after 28 days (reference value: 3.56 +/- 0.08 g.dl); format: organism-based; settings: in vivo, 672 h, time 28 day
[6] = Toxicity in male Wistar rat assessed as ratio of spleen to body weight at 400 mg/kg, po after 28 days (reference value: 0.206 +/- 0.026); format: organism-based; settings: in vivo, 672 h, time 28 day
[7] = Toxicity in male Wistar rat assessed as ratio of adrenals to body weight at 200 mg/kg, po after 28 days (reference value: 0.020 +/- 0.003); format: organism-based; settings: in vivo, 672 h, time 28 day
[8] = Toxicity in female Wistar rat assessed as ratio of thymus to body weight at 400 mg/kg, po after 28 days (reference value: 0.260 +/- 0.025); format: organism-based; settings: in vivo, 672 h, time 28 day
[9] = Toxicity in female Wistar rat assessed as ratio of uterus to body weight at 200 mg/kg, po after 28 days (reference value: 0.335 +/- 0.108); format: organism-based; settings: in vivo, 672 h, time 28 day
[10] = Toxicity in male Wistar rat assessed as ratio of kidney to body weight at 200 mg/kg, po after 28 days (reference value: 0.787 +/- 0.078); format: organism-based; settings: in vivo, 672 h, time 28 day
[11] = Toxicity in male Wistar rat assessed as AST level at 100 mg/kg, po after 28 days (reference value: 119.4 +/- 9.3 U/L); format: organism-based; settings: in vivo, 672 h, time 28 day
[12] = Toxicity in female Wistar rat assessed as ratio of uterus to body weight at 100 mg/kg, po after 28 days (reference value: 0.335 +/- 0.108); format: organism-based; settings: in vivo, 672 h, time 28 day
[13] = AUC(0 to infinity) in Wistar rat at 10 mg/kg, po up to 24 hrs; format: ADME, organism-based; set-up: route oral, dose 10 mg/kg, time <=24; settings: in vivo
Procedure, shortened: (§1)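 Single oral dose at 10 mg/kg given to male Wistar rats and to Beagle dogs; bioavailability also determined in both species.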

[14] = Toxicity in female Wistar rat assessed as globulin level at 400 mg/kg, po after 28 days (reference value: 2.44 +/- 0.18 g/dl); format: organism-based; settings: in vivo, 672 h, time 28 day
Mus musculus = test: Antidiabetic activity in glucose-stimulated db/db mouse assessed as increase in glucose dependent insulin secretion at 50 mg/kg, po after 10 to 30 mins; format: functional, organism-based; settings: time 10-30 min
[15] = Toxicity in male Wistar rat assessed as urea level at 400 mg/kg, po after 28 days (reference value: 58.14 +/- 9.13 mg/dl); format: organism-based; settings: in vivo, 672 h, time 28 day
[16] = Toxicity in female Wistar rat assessed as change in survival at 100 to 400 mg/kg, po after 28 days; format: organism-based; settings: in vivo, 672 h, dose 100-400 mg/kg, time 28 day
Procedure, shortened: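 Repeated-dose oral toxicity by gavage in Wistar rats, 10 males and 10 females per group, given 100, 200 or 400 mg/kg once daily for 28 days. Endpoints were clinical signs, mortality, neurobehaviour, food intake, ophthalmic examination and body weight. Animals were sacrificed on day 29 for blood biochemistry, organ-to-body weight ratios and histopathology.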

[17] = Toxicity in female Wistar rat assessed as ratio of heart to body weight at 400 mg/kg, po after 28 days (reference value: 0.38 +/- 0.037); format: organism-based; settings: in vivo, 672 h, time 28 day
[18] = Toxicity in male Wistar rat assessed as urea level at 100 mg/kg, po after 28 days (reference value: 58.14 +/- 9.13 mg/dl); format: organism-based; settings: in vivo, 672 h, time 28 day
[19] = Toxicity in female Wistar rat assessed as albumin level at 400 mg/kg, po after 28 days (reference value: 3.57 +/- 0.14 g.dl); format: organism-based; settings: in vivo, 672 h, time 28 day
[20] = Toxicity in female Wistar rat assessed as ALT level at 400 mg/kg, po after 28 days (reference value: 21.28 +/- 2.31 U/L); format: organism-based; settings: in vivo, 672 h, time 28 day
[21] = Toxicity in male Wistar rat assessed as ratio of kidney to body weight at 400 mg/kg, po after 28 days (reference value: 0.787 +/- 0.078); format: organism-based; settings: in vivo, 672 h, time 28 day
[22] = Toxicity in male Wistar rat assessed as ratio of testes to body weight at 200 mg/kg, po after 28 days (reference value: 1.248 +/- 0.073); format: organism-based; settings: in vivo, 672 h, time 28 day
[23] = Toxicity in female Wistar rat assessed as ratio of heart to body weight at 200 mg/kg, po after 28 days (reference value: 0.38 +/- 0.037); format: organism-based; settings: in vivo, 672 h, time 28 day
[24] = Toxicity in female Wistar rat assessed as ratio of thymus to body weight at 100 mg/kg, po after 28 days (reference value: 0.260 +/- 0.025); format: organism-based; settings: in vivo, 672 h, time 28 day
[25] = Toxicity in male Wistar rat assessed as creatinine level at 100 mg/kg, po after 28 days (reference value: 0.61 +/- 0.04 mg/dl); format: organism-based; settings: in vivo, 672 h, time 28 day
[26] = Toxicity in female Wistar rat assessed as globulin level at 100 mg/kg, po after 28 days (reference value: 2.44 +/- 0.18 g/dl); format: organism-based; settings: in vivo, 672 h, time 28 day
[27] = Toxicity in female Wistar rat assessed as ratio of adrenals to body weight at 400 mg/kg, po after 28 days (reference value: 0.045 +/- 0.007); format: organism-based; settings: in vivo, 672 h, time 28 day
[28] = Toxicity in male Wistar rat assessed as ratio of testes to body weight at 400 mg/kg, po after 28 days (reference value: 1.248 +/- 0.073); format: organism-based; settings: in vivo, 672 h, time 28 day
[29] = Toxicity in male Wistar rat assessed as creatinine level at 200 mg/kg, po after 28 days (reference value: 0.61 +/- 0.04 mg/dl); format: organism-based; settings: in vivo, 672 h, time 28 day
[30] = Cmax in Wistar rat at 10 mg/kg, po up to 24 hrs; format: ADME, organism-based; set-up: route oral, dose 10 mg/kg, time <=24; settings: in vivo; procedure, shortened: as §1
[31] = Toxicity in female Wistar rat assessed as ratio of spleen to body weight at 400 mg/kg, po after 28 days (reference value: 0.244 +/- 0.032); format: organism-based; settings: in vivo, 672 h, time 28 day
[32] = Toxicity in female Wistar rat assessed as glucose level at 200 mg/kg, po after 28 days (reference value: 78.4 +/- 8.36 mg/dl); format: organism-based; settings: in vivo, 672 h, time 28 day
[33] = Toxicity in female Wistar rat assessed as ratio of brain to body weight at 400 mg/kg, po after 28 days (reference value: 1.1 +/- 0.078); format: organism-based; settings: in vivo, 672 h, time 28 day

Work on Cc1c(Oc2cccc(/C=C3\SC(=O)NC3=O)c2)ncnc1OC1CCN(C(=O)OC(C)(C)C)CC1 yielded a Ratio [1] of 0.023, an AUC(0-t) at 24 h [2] of 19100 ng·h/mL and a Ratio [3] of 0.406. The Activity [4] was 79.83 mg/dL, the Activity [5] was 3.54 g/dL and the Ratio [6] was 0.211. For the same molecule, the Ratio [7] was 0.023, the Ratio [8] was 0.244 and the Ratio [9] was 0.33. For the same molecule, the Ratio [10] was 0.847, the Activity [11] was 114.13 U/L and the Ratio [12] was 0.345. For the same molecule, the AUC(0-inf) [13] was 1900 ng·h/mL, the Activity [14] was 2.42 g/dL and the Activity (Mus musculus) was “Active”. The Activity [15] was 51.15 mg/dL, the Activity [16] was “Non-Toxic” and the Ratio [17] was 0.367. The Activity [18] was 55.36 mg/dL, the Activity [19] was 3.57 g/dL and the Activity [20] was 23.3 U/L. The Ratio [21] was 0.845, the Ratio [22] was 1.289 and the Ratio [23] was 0.394. The Ratio [24] was 0.241, the Activity [25] was 0.57 mg/dL and the Activity [26] was 2.39 g/dL. It also gave a Ratio [27] of 0.042, a Ratio [28] of 1.23 and an Activity [29] of 0.57 mg/dL. For the same molecule, the Cmax [30] was 256 ng/mL, the Ratio [31] was 0.228 and the Activity [32] was 82.1 mg/dL. The Ratio [33] was 1.069.
